# Screening results (PubChem)
# Shown are actives, neighbours in structure and some others; about 3.1% of the full set was active somewhere.
# E-sel inducer = E-selectin induction in HUVECs, primary screen, imaging, HUVEC, immunofluorescence imaging, single point | P16581 | normalized: neutral wells 0, TNF-alpha wells 100 | activation, % at 7.58 µM | 0.37% of 260,000 active | AID 686992, 2013;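 active = mean E-selectin-positive cell signal at least 10% of the positive control, reached in at least 60% of replicates, without over 20% cell loss; inconclusive = no rule given, readout overlaps actives, possibly toxicity-flagged; inactive = the rest, including those meeting only one limit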
# Target sequence (P16581 whole entry, looked up): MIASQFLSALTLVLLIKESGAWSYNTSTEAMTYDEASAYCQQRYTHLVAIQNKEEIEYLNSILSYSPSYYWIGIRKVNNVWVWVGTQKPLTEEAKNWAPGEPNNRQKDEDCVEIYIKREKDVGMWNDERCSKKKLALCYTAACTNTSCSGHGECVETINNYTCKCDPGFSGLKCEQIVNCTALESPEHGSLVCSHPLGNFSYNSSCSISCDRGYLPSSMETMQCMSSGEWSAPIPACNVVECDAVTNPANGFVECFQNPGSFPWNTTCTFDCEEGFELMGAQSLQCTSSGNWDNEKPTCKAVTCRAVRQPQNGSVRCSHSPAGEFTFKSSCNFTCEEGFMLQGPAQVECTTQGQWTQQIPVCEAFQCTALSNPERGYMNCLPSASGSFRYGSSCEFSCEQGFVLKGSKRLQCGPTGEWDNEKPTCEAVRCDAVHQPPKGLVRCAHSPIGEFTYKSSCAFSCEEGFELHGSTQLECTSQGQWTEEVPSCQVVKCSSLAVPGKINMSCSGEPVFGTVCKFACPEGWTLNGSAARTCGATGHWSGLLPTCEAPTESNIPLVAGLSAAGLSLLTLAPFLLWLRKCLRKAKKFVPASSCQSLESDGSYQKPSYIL
#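 System: HUVEC / Compound: single concentration / Signal: immunofluorescence imaging / Read-out: percent E-selectin-positive cells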
# DENV2 CPE rescue = inhibitors of DENV2 cytopathic effect, primary screen, cell-based, plate reader, single concentration. DENV2-infected cells, cytopathic effect rescue. CPE inhibition, % at 9.99 µM. 1.7% of 350,000 active; in the data active = CPE inhibition above about 20%, passing the limit was not always enough; inconclusive = no clear call, values can overlap the other calls; tested in BHK-21 cells
# Cneo AK release = Cryptococcus neoformans cell lysis inducers, primary screen, AK release luminescence, single concentration | C. neoformans lysis, adenylate kinase release luminescence, 4 h; normalised: neutral wells 0, clomiphene wells 100 | lysis activity, % at 15 µM | 0.2% of 360,000 active | AID 651654, 2012;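 active = mean lysis activity across replicates of at least 80%, whatever share of replicates individually reach that level; inactive = mean lysis activity below 80%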
#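 Test system: log-phase Cryptococcus neoformans yeast cells; Quantity: yeast cell density of 5 × 10^6 cells/mL; Buffer or medium: YPD; Doses: single compound concentration per well; Timing: 4 h at 37 °C static, read 1 h later; Measured by: AK luminescence; Read-out basis: lysis from increased AK signal; Control set: Clomiphene as positive control.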
# Ecoli rRNA inh = reduced GFP signal of wild-type E. coli, primary screen, bacterial rRNA inhibitor project, GFP/RFP fluorescence, OD600, single point; E. coli WT GFP vs humanized-ribosome RFP mutants, 24 h; active compounds read low; DMSO median 0, no signal -100; GFP signal change (wild-type ribosome), % (test concentration not listed); 1.6% of 350,000 active; AID 720706, 2013;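 active = significant combined selectivity score with lowered wild-type GFP, culture density cut under 30%, mutant RFP and density less affected; inactive = any of these conditions unmet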
# miR-122 sensor = miR-122 Renilla sensor signal increase in Huh7, primary screen, miR-122 inhibitor project, cell-based, single point, plate reader | 0.3% of 340,000 active | activation (reporter increase), % at 12.5 µM | Huh7 miR-122 Renilla luciferase sensor, 48 h; neutral wells = 0, positive control = 100 | AID 602342, 2012;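 active = mean replicate activation score at least 90 and every replicate individually at or above 90; inconclusive = only one of the two criteria met; inactive = neither criterion met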;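 note: higher luciferase means less miR-122 activity so hits act as miR-122 inhibitors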
# AID977621 = growth inhibition of wild-type GFP E. coli, dose response, H69 mutant RFP, cherry-pick; AID 977621, 2014; shares compounds with Ecoli rRNA inh; 1,900 tested, under 10 active; E. coli wild-type GFP strain growth, fluorescence, 24 h; activity change, negative = inhibition at 50 µM;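 active = Wild-type ribosome reporter drop at least double the humanized mutant ribosome reporter drop, growth loss under a set limit; inconclusive = no clear call, values can overlap the other calls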;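 note: wild-type GFP and H69 mutant RFP strains grown together 50/50 in each well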
# AID977628 = E. coli growth inhibition, wild-type GFP versus h24 humanized RFP strain, dose response, h24 mutant RFP vs wild-type GFP, cherry-pick; shares compounds with Ecoli rRNA inh; 1,900 tested, under 10 active; activity change, negative = inhibition at 50 µM; AID 977628, 2014; E. coli WT GFP strain growth, fluorescence, 24 h;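 active = compound lowering the normal-ribosome reporter at least twice as much as the humanized-ribosome reporter, growth loss under a set limit; inconclusive = no clear call, values can overlap the other calls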;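 note: wild-type GFP and h24 humanized RFP strains co-cultured 1 to 1 per well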
# A number is an active result; - = inactive; ? = inconclusive; . = no result given.
SMILES,E-sel inducer,DENV2 CPE rescue,Cneo AK release,Ecoli rRNA inh,miR-122 sensor,AID977621,AID977628
Cc1cccc(NC(=O)c2ccc([N+](=O)[O-])o2)c1C,-,-,-,-,-,.,.
O=C(CCN1CCCCC1)NCC[C@@H]1CC[C@@H](NC(=O)c2ccc(F)cc2)[C@@H](CO)O1,-,-,-,-,.,.,.
C[C@@H]1CCCCO[C@H](CN(C)CC2CCCCC2)[C@@H](C)CN([C@H](C)CO)C(=O)c2cc(NC(=O)Nc3ccc4c(c3)OCO4)ccc2O1,-,-,-,-,-,.,.
CN(C)S(=O)(=O)c1ccc2oc(SCC(=O)NCC(F)(F)F)nc2c1,.,.,-,-14.4,-,?,-
CCCC#Cc1ccc(CC[C@H]2O[C@H]3CC[C@@H](CO)O[C@H]3C[C@H]2NS(=O)(=O)c2ccccc2)cc1,.,-,.,.,.,.,.
Cc1sc(C(=O)Nc2ccc3ccccc3c2)cc1CC(=O)O,.,-,-,-31,-,.,-
COc1cccc(C(=O)NC(C)c2ccc(Br)cc2)c1 (stereo not drawn),-,-,.,-27.2,.,-,-
CO[C@@H]1CN(C)C(=O)c2cc(NC(=O)C3CC3)ccc2OC[C@@H](C)N(C(=O)c2ccccc2F)C[C@H]1C,-,-,-,-,.,.,.
O=C(NNC(=O)c1ccccc1OCc1ccc(F)cc1)c1ccccc1O,-,-,-,.,.,.,.
CCCCc1ccc(S(=O)(=O)Nc2ccc(C)c(NS(C)(=O)=O)c2)cc1,.,-,-,-35,-,-,.
C[C@@H]1CN([C@H](C)CO)C(=O)c2cc(C#CCN(C)C)cnc2O[C@H]1CN(C)S(C)(=O)=O,-,-,-,-,-,.,.
O=C(Nc1ccc(Br)cc1)c1cccnc1N1CCCCC1,.,-,-,-34,-,-,-
CC(C)(C)c1ccc2c(c1)C(c1ccc3c(c1)OCO3)CC(=O)O2 (stereo not drawn),-,-,-,-24.9,-,-,.
CC1Cc2cc(-c3csc(NC(=O)Cc4ccccc4)n3)ccc2N1S(C)(=O)=O (stereo not drawn),.,-,-,-26.1,-,-,-
COc1cc2c(c(OC)c1OC)C(c1ccc3c(c1)OCO3)CC(=O)O2 (stereo not drawn),-,-,-,-19.9,-,-,-
Cc1ccoc1C(=O)Nc1ccc2ccccc2c1,-,-,-,-20,-,-,.
Cc1[nH]nc(N2CCCCC2)c1[N+](=O)[O-],.,.,-,.,-,.,.
COc1ccc(N=Nc2c(C)n[nH]c2C)cc1,-,-,-,-,-,.,.
O=C(C[C@@H]1CC[C@H]2[C@@H](COC[C@H](O)CN2C(=O)Cc2ccccc2)O1)NC1CCCC1,-,-,-,-,-,.,.
Cc1ccc(NCc2nnc(SCC(=O)NNC(=O)Cc3ccccc3)n2C)cc1,-,-,-,-,-,.,.
CC(=O)N[C@@H]1CC[C@@H](CCNC(=O)C2CCCCC2)O[C@@H]1CO,-,-,.,-,.,.,.
Cc1cccc(NC(=O)C2(c3cccs3)CCOCC2)c1,-,.,-,.,-,.,.
COc1cc(CC(=O)Nc2nc(C)cs2)cc(OC)c1OC,-,-,-,-19,-,-,-
O=C(Cc1cccnc1)N1CC(=O)N2[C@H](C1)[C@@H](c1ccc(C3=CCCCC3)cc1)[C@@H]2CO,-,-,.,-16.7,.,.,?
Cc1ccc(OCC(=O)N2CCN(C(=O)Cc3ccccc3)CC2)cc1,.,.,-,-,.,.,.
SMILES,E-sel inducer,DENV2 CPE rescue,Cneo AK release,Ecoli rRNA inh,miR-122 sensor,AID977621,AID977628
CC(C)c1ccc(NC(=O)Nc2nc(C(C)N)cs2)cc1 (stereo not drawn),-,-,-,.,-,.,.
CCCC#C/C(CCC)=C1\c2ccccc2C(=O)N1c1ccccc1,-,-,.,-15.6,.,-,?
C[C@@H]1CN([C@@H](C)CO)S(=O)(=O)c2ccc(Br)cc2O[C@H]1CN(C)C(=O)CN(C)C,-,-,-,-,-,.,.
COc1ccc(C2CC(=O)Oc3cc(C)cc(C)c32)cc1 (stereo not drawn),.,-,-,-23.9,-,-,-
CC(C(=O)Nc1nc2ccccc2s1)n1cc([N+](=O)[O-])cn1 (stereo not drawn),.,-,.,-18,.,-,.
Cc1cc(C(=O)Nc2ccc3ccccc3c2)c(C)o1,.,-,-,-22,-,-,-
Cc1ccc(-n2nnnc2CNC(=O)c2ccc([N+](=O)[O-])o2)cc1C,-,-,.,-20,-,?,-
CCOC(=O)C(C)Sc1nc(N2CCOCC2)c2c(c1C#N)CC(C)(C)OC2 (stereo not drawn),-,-,-,-28.6,-,-,-
Nc1ccccc1Sc1c[nH]c2ccccc12,.,-,-,-25.6,-,-,-
Cc1ccc(C(=O)Nc2c(-c3ccc(Cl)cc3)[nH][nH]c2=O)cc1,-,-,-,-,-,.,.
Cc1ccc(NC(=O)NCCN2CCCCC2)cc1,.,-,-,-,-,.,.
S=C(Nc1cccc(Cl)c1)Nc1ccccc1Oc1ccccc1,.,.,-,.,-,.,.
COc1cc(OC)cc(C(=O)Nc2ccc(C(=O)Nc3ccccc3OC)cc2)c1,-,-,-,-21.6,-,-,?
O=C(c1ccccc1F)N1CC[C@@H]2[C@H]1c1cc(-c3cccc(F)c3)ccc1N[C@@H]2CO,-,-,-,-,-,.,.
O=C(C[C@H]1CC[C@H]2[C@@H](COC[C@@H](O)CN2C(=O)c2ccccc2F)O1)NCc1ccccc1,-,-,-,-,-,.,.
CCN(CC)CCN1C(=O)C(O)=C(C(C)=O)C1c1ccccc1[N+](=O)[O-] (stereo not drawn),-,-,-,-,-,.,.
O=C(NCc1ccc2c(c1)OCO2)C1CCC(=O)N1C1CCCCC1 (stereo not drawn),-,-,-,-23.4,-,-,?
CCOc1ccc(NC(=S)NC23CC4CC(CC(C4)C2)C3)cc1,.,-,-,-,-,.,.
CN(C)S(=O)(=O)c1cccc(C(=O)Nc2ccc(C(=O)Nc3cccc(S(N)(=O)=O)c3)cc2)c1,-,-,-,-24.4,-,.,-
